One assay concerns Candida dubliniensis. In words: Antifungal activity against Candida dubliniensis SM 26 clinical isolate assessed as concentration required to inhibit fungal growth after 24 hrs by TLC assay. It counts as functional. The essentials:
(§1)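 Direct TLC bioautography: compound amounts from 50 to 1.56 μg applied to precoated TLC plates, overlaid with Mueller Hinton or Sabouraud agar inoculated with microorganism suspension (10⁵ cfu mL⁻¹). Plates incubated 24 h at 37 °C, then stained with aqueous 2,3,5-triphenyltetrazolium chloride (1 mg mL⁻¹). The lowest amount giving an inhibition zone was recorded; <50 μg counted active. Triplicate.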

A further assay concerns Candida tropicalis. In words: Antifungal activity against Candida tropicalis ATCC 750 assessed as concentration required to inhibit fungal growth after 24 hrs by TLC assay. Format: functional. In a few lines: as §1
A further assay deals with Cryptococcus neoformans. In words: Antifungal activity against Cryptococcus neoformans ATCC 28952 assessed as concentration required to inhibit fungal growth after 24 hrs by TLC assay. Format: functional. In a few lines:
as §1

Another assay concerns Candida albicans. In words: Antifungal activity against Candida albicans ATCC 10231 assessed as concentration required to inhibit fungal growth after 24 hrs by TLC assay. It counts as functional. The essentials: as §1
Another assay relates to Saccharomyces cerevisiae. In words: Antifungal activity against Saccharomyces cerevisiae ATCC 2601 assessed as concentration required to inhibit fungal growth after 24 hrs by TLC assay. It counts as functional. The essentials: as §1
The test system of a further assay is Staphylococcus aureus. In words: Antibacterial activity against Staphylococcus aureus ATCC 6538p assessed as concentration required to inhibit bacterial growth after 24 hrs by TLC assay. It counts as functional. The essentials:
as §1

The next assay has as its system Kocuria rhizophila. In words: Antibacterial activity against Micrococcus luteus ATCC 9341 assessed as concentration required to inhibit bacterial growth after 24 hrs by TLC assay. It counts as functional. The essentials: as §1
Assay [1] is described as follows: Antibacterial activity against Salmonella Setubal ATCC 19196 assessed as concentration required to inhibit bacterial growth after 24 hrs by TLC assay. It counts as functional, Salmonella enterica subsp. enterica serovar Setubal. The essentials:
as §1

Assay [2] concerns Staphylococcus epidermidis. Description: Antibacterial activity against Staphylococcus epidermidis ATCC 12228 assessed as concentration required to inhibit bacterial growth after 24 hrs by TLC assay. Format: functional. The essentials: as §1
Another assay relates to Escherichia coli. Description: Antibacterial activity against Escherichia coli ATCC 11103 assessed as concentration required to inhibit bacterial growth after 24 hrs by TLC assay. It counts as functional. In a few lines:
as §1

The test system of a further assay is Klebsiella pneumoniae. In words: Antibacterial activity against Klebsiella pneumoniae ATCC 10031 assessed as concentration required to inhibit bacterial growth after 24 hrs by TLC assay. It counts as functional. The essentials:
as §1

Some results are limits rather than exact numbers.

Regarding `CC[C@H](C)[C@H](NC(=O)[C@H](NC(=O)[C@H](CC(C)C)NC(=O)OCc1ccccc1)[C@@H](O)c1ccccc1)C(=O)OC` (mixture of isomers), the Activity in the assay with Candida dubliniensis, in the assay on Candida tropicalis, in the assay on Cryptococcus neoformans, with Candida albicans, in the assay with Saccharomyces cerevisiae and in the assay on Staphylococcus aureus was <50 µg each time. The Activity (in the assay on Kocuria rhizophila; in assay [1]; in assay [2]; with Escherichia coli; with Klebsiella pneumoniae) was <50 µg in each case.

For `COC(=O)[C@H](Cc1ccccc1)NC(=O)[C@H](NC(=O)[C@@H](N)CC(C)C)[C@@H](O)c1ccccc1` (mixture of isomers), the Activity with Candida dubliniensis, in the assay on Candida tropicalis, with Cryptococcus neoformans, with Candida albicans, in the assay with Saccharomyces cerevisiae and in the assay with Staphylococcus aureus was <50 µg each time. The Activity is <50 µg with Kocuria rhizophila; <50 µg in assay [1]; 3.1 µg in [2]; 12.5 µg in the assay with Escherichia coli; <50 µg in the assay with Klebsiella pneumoniae.

Regarding `COC(=O)[C@H](CC(C)C)NC(=O)[C@H](NC(=O)[C@H](CC(C)C)N(C)C)[C@@H](O)c1ccccc1` (mixture of isomers), the Activity in the assay with Candida dubliniensis, with Candida tropicalis, in the assay on Cryptococcus neoformans, in the assay with Candida albicans, with Saccharomyces cerevisiae and in the assay with Staphylococcus aureus was <50 µg each time. The Activity (with Kocuria rhizophila; in [1]; in assay [2]; with Escherichia coli; in the assay with Klebsiella pneumoniae) was <50 µg throughout.

In the case of `CC[C@H](C)[C@H](NC(=O)[C@H](NC(=O)[C@H](CC(C)C)N(C)C)[C@@H](O)c1ccccc1)C(=O)OC` (mixture of isomers), the Activity with Candida dubliniensis, in the assay with Candida tropicalis, with Cryptococcus neoformans, in the assay with Candida albicans, in the assay with Saccharomyces cerevisiae and in the assay with Staphylococcus aureus was <50 µg in each case. Further, the Activity (with Kocuria rhizophila; in [1]; in assay [2]; with Escherichia coli; with Klebsiella pneumoniae) was <50 µg throughout.

Take `COC(=O)[C@H](CC(C)C)NC(=O)[C@@H]([C@@H](O)c1ccccc1)N1CN(C)[C@@H](CC(C)C)C1=O` (mixture of isomers): the Activity in the assay with Candida dubliniensis, in the assay with Candida tropicalis, with Cryptococcus neoformans, in the assay with Candida albicans, with Saccharomyces cerevisiae and in the assay with Staphylococcus aureus was <50 µg throughout. The Activity (with Kocuria rhizophila; in assay [1]; in assay [2]; with Escherichia coli; in the assay on Klebsiella pneumoniae) was <50 µg in each case.

`COC(=O)[C@H](Cc1ccccc1)NC(=O)[C@@H]([C@@H](O)c1ccccc1)N1CN(C)[C@@H](CC(C)C)C1=O` (mixture of isomers): the Activity in the assay with Candida dubliniensis, in the assay on Candida tropicalis, with Cryptococcus neoformans, in the assay with Candida albicans, in the assay with Saccharomyces cerevisiae and with Staphylococcus aureus was <50 µg throughout. In addition, the Activity in the assay with Kocuria rhizophila was <50 µg; in assay [1] it was 12.5 µg; in assay [2] it was 6.2 µg; in the assay on Escherichia coli it was 3.1 µg; with Klebsiella pneumoniae it was 6.2 µg.

As for `CC[C@H](C)[C@H](NC(=O)[C@@H]([C@@H](O)c1ccccc1)N1CN(C)[C@@H](CC(C)C)C1=O)C(=O)OC` (mixture of isomers), the Activity in the assay with Candida dubliniensis, in the assay on Candida tropicalis, with Cryptococcus neoformans, with Candida albicans, with Saccharomyces cerevisiae and in the assay on Staphylococcus aureus was <50 µg in each case. Besides, the Activity (in the assay on Kocuria rhizophila; in [1]; in [2]; in the assay with Escherichia coli; in the assay on Klebsiella pneumoniae) was <50 µg in each case.

For `COC(=O)[C@H](CC(C)C)NC(=O)[C@@H](NC(=O)[C@H](CC(C)C)N(C)C)[C@@H](Oc1ccc(C=O)cc1)c1ccccc1` (mixture of isomers), the Activity with Candida dubliniensis, in the assay with Candida tropicalis, in the assay with Cryptococcus neoformans, in the assay with Candida albicans, with Saccharomyces cerevisiae and in the assay with Staphylococcus aureus was <50 µg throughout. Moreover, the Activity (in the assay with Kocuria rhizophila; in assay [1]; in assay [2]; in the assay with Escherichia coli; with Klebsiella pneumoniae) was <50 µg in each case.

In the case of `COC(=O)[C@H](CC(C)C)NC(=O)[C@H](NC(=O)[C@H](CC(C)C)N(C)C)[C@H](Oc1ccc(C=O)cc1)c1ccccc1` (mixture of isomers), the Activity with Candida dubliniensis, with Candida tropicalis, in the assay on Cryptococcus neoformans, with Candida albicans, in the assay with Saccharomyces cerevisiae and in the assay on Staphylococcus aureus was <50 µg throughout. Besides, the Activity (in the assay on Kocuria rhizophila; in [1]; in assay [2]; in the assay on Escherichia coli; in the assay on Klebsiella pneumoniae) was <50 µg each time.

As for `COC(=O)[C@H](CC(C)C)NC(=O)[C@H]([C@@H](Oc1ccc(C=O)cc1)c1ccccc1)N1CN(C)[C@@H](CC(C)C)C1=O` (mixture of isomers), the Activity in the assay on Candida dubliniensis, with Candida tropicalis, in the assay with Cryptococcus neoformans, in the assay with Candida albicans, with Saccharomyces cerevisiae and in the assay with Staphylococcus aureus was <50 µg each time. Besides, the Activity (in the assay with Kocuria rhizophila; in assay [1]; in [2]; with Escherichia coli; in the assay on Klebsiella pneumoniae) was <50 µg throughout.

For `COC(=O)[C@H](CC(C)C)NC(=O)[C@@H]([C@H](Oc1ccc(C=O)cc1)c1ccccc1)N1CN(C)[C@@H](CC(C)C)C1=O` (mixture of isomers), the Activity with Candida dubliniensis, in the assay with Candida tropicalis, in the assay with Cryptococcus neoformans, in the assay on Candida albicans, in the assay with Saccharomyces cerevisiae and in the assay with Staphylococcus aureus was <50 µg each time. Besides, the Activity (in the assay with Kocuria rhizophila; in assay [1]; in [2]; in the assay with Escherichia coli; in the assay with Klebsiella pneumoniae) was <50 µg in each case.

Take `COC(=O)[C@H](Cc1ccccc1)NC(=O)[C@H]([C@@H](Oc1ccc(C=O)cc1)c1ccccc1)N1CN(C)[C@@H](CC(C)C)C1=O` (mixture of isomers): the Activity with Candida dubliniensis, in the assay on Candida tropicalis, in the assay with Cryptococcus neoformans, in the assay on Candida albicans, in the assay with Saccharomyces cerevisiae and in the assay with Staphylococcus aureus was <50 µg each time. In addition, the Activity (in the assay on Kocuria rhizophila; in assay [1]; in assay [2]; in the assay with Escherichia coli; with Klebsiella pneumoniae) was <50 µg throughout.

Turning to `COC(=O)[C@H](CC(C)C)NC(=O)[C@H](NC(=O)[C@H](CC(C)C)NC(=O)OCc1ccccc1)[C@@H](O)c1ccccc1` (mixture of isomers), the Activity in the assay on Candida dubliniensis, in the assay with Candida tropicalis, in the assay with Cryptococcus neoformans, with Candida albicans, in the assay on Saccharomyces cerevisiae and in the assay with Staphylococcus aureus was <50 µg each time. For the same molecule, the Activity (in the assay with Kocuria rhizophila; in assay [1]; in assay [2]; with Escherichia coli; in the assay on Klebsiella pneumoniae) was <50 µg each time.

With `COC(=O)[C@H](Cc1ccccc1)NC(=O)[C@H](NC(=O)[C@H](CC(C)C)NC(=O)OCc1ccccc1)[C@@H](O)c1ccccc1` (mixture of isomers), the Activity in the assay with Candida dubliniensis, in the assay with Candida tropicalis, in the assay with Cryptococcus neoformans, in the assay with Candida albicans, in the assay with Saccharomyces cerevisiae and in the assay with Staphylococcus aureus was <50 µg in each case. Further, the Activity (in the assay with Kocuria rhizophila; in assay [1]; in assay [2]; in the assay on Escherichia coli; with Klebsiella pneumoniae) was <50 µg in each case.

These data come from ChEMBL document CHEMBL2407049, “Cyclopeptide alkaloids: stereochemistry and synthesis of the precursors of discarines C and D and myrianthine A” (2013).
